The text below walks through data of ChEMBL document CHEMBL1157359, “Binding of ceftobiprole and comparators to the penicillin-binding proteins of Escherichia coli, Pseudomonas aeruginosa, Staphylococcus aureus, and Streptococcus pneumoniae” (Antimicrob Agents Chemother, 2007).

The structures appear in SMILES notation. ≈ marks a conversion by molar mass, not a printed value.

What is called IC50 is the midpoint of a concentration-inhibition curve. Usually MIC stands for the smallest concentration in the dilution series that meets the test's criterion for growth inhibition. Read a low MIC as inhibition by little substance.

Test [1] can be described thus: Inhibition of bocillin FL binding to penicillin-susceptible Streptococcus pneumoniae OC 8865 penicillin-binding protein 3. Summed up: (§1)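 Whole S. pneumoniae cells were used rather than isolated membranes. Cells were competed with drug and then labeled with Bocillin FL, and PBP bands were visualized by fluorescence imaging. IC50 is the drug concentration that inhibits Bocillin FL binding to each PBP by 50% relative to a no-drug control.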

For test [2], the target named is T1, Penicillin-binding protein 1B (Pseudomonas aeruginosa, UniProt Q9X6W0).
T1 sequence (Q9X6W0 whole entry): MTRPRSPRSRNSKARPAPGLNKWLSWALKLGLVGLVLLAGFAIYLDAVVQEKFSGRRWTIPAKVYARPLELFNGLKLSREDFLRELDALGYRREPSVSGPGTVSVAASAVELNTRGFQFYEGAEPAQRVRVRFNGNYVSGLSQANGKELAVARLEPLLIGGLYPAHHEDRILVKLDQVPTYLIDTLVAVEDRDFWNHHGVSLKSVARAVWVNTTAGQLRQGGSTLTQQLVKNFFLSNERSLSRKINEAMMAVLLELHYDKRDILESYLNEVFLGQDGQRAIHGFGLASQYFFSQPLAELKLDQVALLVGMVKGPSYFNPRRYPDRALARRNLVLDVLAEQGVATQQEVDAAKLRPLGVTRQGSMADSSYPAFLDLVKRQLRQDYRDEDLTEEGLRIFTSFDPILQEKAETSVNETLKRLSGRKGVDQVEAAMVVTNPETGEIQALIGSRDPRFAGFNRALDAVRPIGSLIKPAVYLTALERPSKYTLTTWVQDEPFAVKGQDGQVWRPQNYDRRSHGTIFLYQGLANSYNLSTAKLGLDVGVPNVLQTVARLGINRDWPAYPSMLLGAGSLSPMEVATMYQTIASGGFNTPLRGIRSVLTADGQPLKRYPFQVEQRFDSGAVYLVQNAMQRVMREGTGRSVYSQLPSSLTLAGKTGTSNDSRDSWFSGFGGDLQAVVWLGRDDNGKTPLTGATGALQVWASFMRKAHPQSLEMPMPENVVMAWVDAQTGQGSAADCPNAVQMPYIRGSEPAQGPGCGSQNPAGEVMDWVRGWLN
In words: Inhibition of bocillin FL binding to Pseudomonas aeruginosa PAO1 penicillin-binding protein 1b. Summed up: (§2)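 Isolated P. aeruginosa PAO1 PBPs; drug added at 10 concentrations, 0.06 μg/ml to 32 μg/ml, before Bocillin FL labeling. Labeled PBPs imaged. IC50 is the drug level cutting Bocillin FL binding by 50% versus a no-drug sample.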

Test [3] deals with T2, Penicillin-binding protein 2 (Pseudomonas aeruginosa, UniProt Q9X6V3).
T2 sequence (Q9X6V3 whole entry): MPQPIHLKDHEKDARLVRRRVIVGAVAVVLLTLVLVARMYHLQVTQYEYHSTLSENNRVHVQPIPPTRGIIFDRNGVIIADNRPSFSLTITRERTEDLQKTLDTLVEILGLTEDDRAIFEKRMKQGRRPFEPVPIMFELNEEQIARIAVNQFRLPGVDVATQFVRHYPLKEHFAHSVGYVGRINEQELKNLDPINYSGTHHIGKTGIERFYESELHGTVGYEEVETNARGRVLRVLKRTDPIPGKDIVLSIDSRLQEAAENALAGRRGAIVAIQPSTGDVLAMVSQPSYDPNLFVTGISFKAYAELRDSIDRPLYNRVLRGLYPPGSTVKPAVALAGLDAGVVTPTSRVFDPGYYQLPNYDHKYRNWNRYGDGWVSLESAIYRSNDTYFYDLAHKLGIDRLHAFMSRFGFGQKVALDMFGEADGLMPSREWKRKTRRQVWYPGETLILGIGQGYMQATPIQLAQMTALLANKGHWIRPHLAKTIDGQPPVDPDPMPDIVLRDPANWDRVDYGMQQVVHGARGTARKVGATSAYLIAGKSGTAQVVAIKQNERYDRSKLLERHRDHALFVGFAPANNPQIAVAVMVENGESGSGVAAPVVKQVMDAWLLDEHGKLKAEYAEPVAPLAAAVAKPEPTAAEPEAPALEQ
Briefly: Inhibition of bocillin FL binding to Pseudomonas aeruginosa PAO1 penicillin-binding protein 2. Summed up:
as §2

Test [4] is described as follows: Inhibition of bocillin FL binding to penicillin-susceptible Streptococcus pneumoniae OC 8865 penicillin-binding protein 2x. Summed up: as §1
Test [5] can be described thus: Inhibition of bocillin FL binding to penicillin-resistant Streptococcus pneumoniae OC 8819 penicillin-binding protein 3. Summed up: as §1
For test [6], the system named is Streptococcus pneumoniae. In words: Antibacterial activity against penicillin-resistant Streptococcus pneumoniae OC 8819 by CLSI method. Format: functional.
Test [7] in a line: Inhibition of bocillin FL binding to penicillin-susceptible Streptococcus pneumoniae OC 8865 penicillin-binding protein 2a. Summed up: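 S. pneumoniae OC 8865 PBPs assayed in whole cells; drug competition followed by Bocillin FL labeling and imaging of labeled PBPs. IC50 is 50% inhibition of Bocillin FL binding compared with a no-drug control.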
Test [8] deals with T3, Penicillin-binding protein 2 (Staphylococcus aureus, UniProt Q53729).
T3 sequence (Q53729 whole entry): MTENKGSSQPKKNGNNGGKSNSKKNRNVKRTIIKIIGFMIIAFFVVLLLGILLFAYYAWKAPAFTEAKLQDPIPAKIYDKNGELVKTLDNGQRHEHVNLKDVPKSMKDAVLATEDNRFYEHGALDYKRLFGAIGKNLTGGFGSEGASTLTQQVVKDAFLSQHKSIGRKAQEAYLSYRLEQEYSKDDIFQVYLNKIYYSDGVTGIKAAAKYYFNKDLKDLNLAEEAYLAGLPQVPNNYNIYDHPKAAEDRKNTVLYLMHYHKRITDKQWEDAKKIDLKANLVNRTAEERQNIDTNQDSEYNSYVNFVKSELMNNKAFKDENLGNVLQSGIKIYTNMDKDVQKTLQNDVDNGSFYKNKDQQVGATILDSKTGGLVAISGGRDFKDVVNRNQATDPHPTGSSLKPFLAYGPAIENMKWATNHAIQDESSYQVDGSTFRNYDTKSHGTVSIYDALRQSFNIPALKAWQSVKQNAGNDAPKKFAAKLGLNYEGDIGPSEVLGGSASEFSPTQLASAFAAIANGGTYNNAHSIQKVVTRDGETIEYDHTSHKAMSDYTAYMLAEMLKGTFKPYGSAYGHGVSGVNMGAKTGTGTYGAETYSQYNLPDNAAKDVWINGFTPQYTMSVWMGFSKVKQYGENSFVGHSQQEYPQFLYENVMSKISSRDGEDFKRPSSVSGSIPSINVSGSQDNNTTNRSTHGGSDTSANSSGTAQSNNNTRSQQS
Briefly: Inhibition of bocillin FL binding to methicillin-susceptible Staphylococcus aureus ATCC 29213 penicillin-binding protein 2. The procedure, abridged: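 Isolated S. aureus ATCC 29213 PBPs exposed to drug over 0.001 μg/ml to 50 μg/ml, followed by Bocillin FL labeling and fluorescence imaging. IC50 is 50% inhibition of Bocillin FL binding relative to no-drug control.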

For the compound `Nc1nc(/C(=N/O)C(=O)N[C@@H]2C(=O)N3C(C(=O)O)=C(/C=C4\CCN([C@@H]5CCNC5)C4=O)CS[C@H]23)ns1` [CEFTOBIPROLE], the half-inhibitory concentration (IC50) in test [1] is 0.02 µg/mL (≈ 0.0374 µM); in test [2], 935 nM; in test [3] it was 5610 nM; in test [4] it was 0.01 µg/mL (≈ 0.0187 µM); in test [5], 0.01 µg/mL (≈ 0.0187 µM); in test [7], 0.03 µg/mL (≈ 0.0561 µM). In test [8], this compound showed an IC50 of 935 nM. In test [6], this compound returned an MIC of 1 µg/mL (≈ 1.87 µM).

As to `CC(C)(O/N=C(\C(=O)N[C@@H]1C(=O)N2C(C(=O)[O-])=C(C[n+]3ccccc3)CS[C@H]12)c1csc(N)n1)C(=O)O` [CEFTAZIDIME], the IC50 is 9150 nM in test [2] and greater than 58500 nM in test [3].

In the case of `CO/N=C(\C(=O)N[C@@H]1C(=O)N2C(C(=O)O)=C(CSc3nc(=O)c(O)nn3C)CS[C@H]12)c1csc(N)n1` (stereo in doubt) [CEFTRIAXONE], the IC50 was 0.02 µg/mL (≈ 0.0361 µM) in test [1]; 0.03 µg/mL (≈ 0.0541 µM) in test [4]; 0.01 µg/mL (≈ 0.018 µM) in test [5]; 0.1 µg/mL (≈ 0.18 µM) in test [7]; 180 nM in test [8]. Moreover, it took 8 µg/mL (≈ 14.4 µM) to inhibit growth in test [6] (MIC).
